Three molecules from ChEMBL document CHEMBL2040803, “Synthesis and anticonvulsant activity of ethyl 1-(2-arylhydrazinecarboxamido)-2,2-dimethylcyclopropanecarboxylate derivatives” (Eur J Med Chem, 2012) can be followed below.

Data set [1] concerns Mus musculus. The experiment in a line: Anticonvulsant activity in Kunming mouse assessed as protection against maximal electroshock-induced seizures at 30 mg/kg, ip measured after 0.5 hr. Also noted: dose 30 mg/kg. In kind it is functional, organism-based. The essentials:
(§1)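 Male Kunming mice (20 ± 2.0 g) were dosed ip at 30, 100 and 300 mg/kg as a suspension in 0.5% methylcellulose, one to four mice per dose. A 60-Hz, 50-mA current was applied through corneal electrodes for 0.25 s at 0.5 h and 4.0 h after dosing. Absence of hindlimb tonic extension counted as protection. The value is the minimal dose protecting half or more of the mice.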
(In the maximal electroshock model the usual endpoint is tonic extension of the hind limbs.)

In data set [2] the test system is Mus musculus. The experiment in a line: Anticonvulsant activity in Kunming mouse assessed as protection against maximal electroshock-induced seizures at 30 mg/kg, ip measured after 4 hrs. In kind it is functional, organism-based. On the set-up: dose 30 mg/kg. The essentials: as §1
Data set [3] has as its system Mus musculus. The experiment in a line: Anticonvulsant activity in Kunming mouse assessed as protection against subcutaneous pentylenetetrazol-induced clonic seizures at 300 mg/kg, ip measured after 0.5 hrs. In kind it is functional, organism-based. Also noted: dose 300 mg/kg. The essentials:
(§2)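 Male Kunming mice (20 ± 2.0 g) received ip doses of 30, 100 or 300 mg/kg as a suspension in 0.5% methylcellulose, one to four mice per dose. Pentylenetetrazole in 0.9% saline was injected subcutaneously. Protection meant failure to show even a threshold seizure (a single clonic spasm lasting at least 5 s), read at 0.5 h and 4.0 h. Activity was scored as the minimal dose protecting half or more of the mice.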

The subject of data set [4] is Mus musculus. The experiment in a line: Anticonvulsant activity in Kunming mouse assessed as protection against subcutaneous pentylenetetrazol-induced clonic seizures at 300 mg/kg, ip measured after 4 hrs. In kind it is functional, organism-based. Also noted: dose 300 mg/kg. The essentials:
as §2

For data set [5], the system named is Mus musculus. The experiment in a line: Neurotoxicity in Kunming mouse at 100 mg/kg, ip after 0.5 hr by rotorod test. In kind it is toxicity, organism-based. On the set-up: dose 100 mg/kg, route intraperitoneal. Particulars: in vivo. An outline of the steps: (§3)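 Trained male Kunming mice were given ip doses of 30, 100 or 300 mg/kg, one to four per dose. They were placed on a 1 in. knurled rod rotating at 6 rpm, and examined at 0.5 h and 4.0 h. Neurotoxicity was inability to keep balance for at least 1 min in each of four trials. The value is the minimal dose giving toxicity in half or more of the mice.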
Background: Falling from the rotarod earlier than controls is read as motor impairment.

The test system of data set [6] is Mus musculus. The experiment in a line: Anticonvulsant activity in ip dosed Kunming mouse assessed as protection against subcutaneous pentylenetetrazol-induced clonic seizures. In kind it is functional.
In data set [7] the test system is Mus musculus. The experiment in a line: Neurotoxicity in Kunming mouse at 100 mg/kg, ip after 4 hrs by rotorod test. In kind it is toxicity, organism-based. On the set-up: dose 100 mg/kg, route intraperitoneal. Conditions: in vivo. An outline of the steps:
as §3

Data set [8] deals with Mus musculus. The experiment in a line: Anticonvulsant activity in Kunming mouse assessed as protection against subcutaneous pentylenetetrazol-induced clonic seizures at 100 mg/kg, ip measured after 4 hrs. In kind it is functional, organism-based. On the set-up: dose 100 mg/kg. The essentials: as §2
In data set [9] the test system is Mus musculus. The experiment in a line: Neurotoxicity in Kunming mouse at 300 mg/kg, ip after 0.5 hr by rotorod test. In kind it is toxicity, organism-based. On the set-up: dose 300 mg/kg, route intraperitoneal. Conditions: in vivo. The essentials:
as §3

The subject of data set [10] is Mus musculus. The experiment in a line: Anticonvulsant activity in ip dosed Kunming mouse assessed as protection against maximal electroshock-induced seizures. In kind it is functional.
Data set [11] can be described thus: Neurotoxicity in ip dosed Kunming mouse measured 30 mins post compound administration by rotorod test. In kind it is toxicity, organism-based. Conditions: in vivo.
For data set [12], the species on record is Mus musculus. The experiment in a line: Protective index, ratio of TD50 for neurotoxicity in Kunming mouse to ED50 for protection against MES-induced seizures in Kunming mouse. In kind it is functional.
Data set [13] concerns Mus musculus. The experiment in a line: Protective index, ratio of TD50 for neurotoxicity in Kunming mouse to ED50 for protection against subcutaneous pentylenetetrazol-induced clonic seizures in Kunming mouse. In kind it is functional.
In data set [14] the test system is Mus musculus. The experiment in a line: Neurotoxicity in Kunming mouse at 300 mg/kg, ip after 4 hrs by rotorod test. In kind it is toxicity, organism-based. Also noted: dose 300 mg/kg, route intraperitoneal. Conditions: in vivo. The essentials: as §3
Data set [15] has as its system Mus musculus. The experiment in a line: Anticonvulsant activity in Kunming mouse assessed as protection against maximal electroshock-induced seizures at 100 mg/kg, ip measured after 4 hrs. In kind it is functional, organism-based. On the set-up: dose 100 mg/kg. An outline of the steps: as §1
In data set [16] the test system is Mus musculus. The experiment in a line: Anticonvulsant activity in Kunming mouse assessed as protection against subcutaneous pentylenetetrazol-induced clonic seizures at 100 mg/kg, ip measured after 0.5 hrs. In kind it is functional, organism-based. On the set-up: dose 100 mg/kg. The essentials:
as §2

Activity calls are given as the source filed them.

Broadly, the ED50 is the dose at which the effect has come halfway, by size or by number of responders. In general, TD50 refers to the dose at which the toxic effect under study appears in half of the subjects.

For `O=C1NC(=O)C(c2ccccc2)(c2ccccc2)N1` [PHENYTOIN], the outcome in the data set on Mus musculus [1] and with Mus musculus [2] was Active. The outcome in the data set with Mus musculus [3] and in the data set on Mus musculus [4] was inactive. In addition, the Activity result with Mus musculus [5] and with Mus musculus [7] was “Toxic” in each case. Besides, in the data set on Mus musculus [6], the median effective dose (ED50) is greater than 300 mg/kg.

As for `CCOC(=O)C1(NC(=O)NNC(=O)c2ccc(C(F)(F)F)cc2)CC1(C)C` (centres undefined), the outcome with Mus musculus [1], with Mus musculus [2], in the data set with Mus musculus [3] and with Mus musculus [8] was Active. Besides, the Activity result with Mus musculus [9] and in the data set with Mus musculus [14] was “Non-toxic” throughout. In addition, the ED50 in the data set with Mus musculus [10] stood at 9.8 mg/kg; with Mus musculus [6], 58.4 mg/kg. Besides, in data set [11], the TD50 at 0.5 h amounted to 332 mg/kg. In addition, the “Ratio TD50/ED50” value in the data set filed under Mus musculus [12] turned out to be 33.9; in the data set with Mus musculus [13], 5.9.

As for `CCOC(=O)C1(NC(=O)NN2C(=O)c3ccccc3C2=O)CC1(C)C` (centres undefined), the outcome in the data set on Mus musculus [1], in the data set on Mus musculus [15], in the data set with Mus musculus [16] and in the data set with Mus musculus [4] was Active. Besides, the Activity entry with Mus musculus [9] and with Mus musculus [14] was “Non-toxic” each time. Also, the 50% effective dose (ED50) in the data set on Mus musculus [10] came out at 23.6 mg/kg; in the data set on Mus musculus [6], 213 mg/kg. In data set [11], this molecule came in with a TD50 at 0.5 h of 352 mg/kg. Moreover, the “Ratio TD50/ED50” value in the data set filed under Mus musculus [12] is 14.9; in the data set on Mus musculus [13], 1.7.
